Results from ChEMBL document CHEMBL1154616, “Synthesis and antitumor activity studies of some new fused 1,2,4-triazole derivatives carrying 2,4-dichloro-5-fluorophenyl moiety” (Eur J Med Chem, 2009).

What was measured:
Assay type in all cases: functional
[1] = tested on: UACC-62; assay: Anticancer activity against human UACC62 cells after 48 hrs by sulforhodamine B assay; conditions: UACC-62, 48 h
Summary of the method: (§1)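 Cells from the 60-line full panel are preincubated on microtiter plates, then treated across a five-log dose range for 48 h. Growth is read with the protein-binding dye sulforhodamine B. GI50 is the concentration giving 50% growth inhibition relative to untreated control cells.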

[2] = tested on: EKVX; assay: Anticancer activity against human EKVX cells after 48 hrs by sulforhodamine B assay
Summary of the method: (§2)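 Full 60-cell-line panel, compounds tested over a five-log dose range. Cells are preincubated on microtiter plates, the agent is added, and cultures run 48 h. The end point is sulphorhodamine B protein staining. GI50 is taken as the concentration giving 50% growth inhibition relative to untreated control cells.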

[3] = tested on: HL-60(TB); assay: Anticancer activity against human HL-60(TB) cells after 48 hrs by sulforhodamine B assay; conditions: HL-60, 48 h
Summary of the method: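 Run within the full 60-cell-line panel across a five-log dose range. GI50 was taken as the concentration causing 50% growth inhibition relative to untreated control cells.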

[4] = tested on: U-251; assay: Anticancer activity against human U251 cells after 48 hrs by sulforhodamine B assay; conditions: U-251, 48 h; summary of the method: as §1
[5] = tested on: CAKI-1; assay: Anticancer activity against human Caki1 cells after 48 hrs by sulforhodamine B assay; conditions: CAKI-1, 48 h; summary of the method: as §2
[6] = tested on: T47D; assay: Anticancer activity against human T47D cells after 48 hrs by sulforhodamine B assay; summary of the method: as §1
[7] = tested on: TK-10; assay: Anticancer activity against human TK10 cells after 48 hrs by sulforhodamine B assay; conditions: TK-10, 48 h; summary of the method: as §1
[8] = tested on: UO-31; assay: Anticancer activity against human UO31 cells after 48 hrs by sulforhodamine B assay; conditions: UO-31, 48 h; summary of the method: as §1
[9] = tested on: HT-29; assay: Anticancer activity against human HT-29 cells after 48 hrs by sulforhodamine B assay; conditions: HT-29, 48 h; summary of the method: as §2
[10] = tested on: HOP-92; assay: Anticancer activity against human HOP92 cells after 48 hrs by sulforhodamine B assay; conditions: HOP-92, 48 h; summary of the method: as §2
[11] = tested on: SK-OV-3; assay: Anticancer activity against human SKOV3 cells after 48 hrs by sulforhodamine B assay; conditions: SK-OV-3, 48 h; summary of the method: as §2
[12] = tested on: SK-MEL-28; assay: Anticancer activity against human SK-MEL-28 cells after 48 hrs by sulforhodamine B assay; conditions: SK-MEL-28, 48 h; summary of the method: as §2
[13] = tested on: IGROV-1; assay: Anticancer activity against human IGROV1 cells after 48 hrs by sulforhodamine B assay; conditions: IGROV-1, 48 h; summary of the method: as §2
[14] = tested on: SF-295; assay: Anticancer activity against human SF295 cells after 48 hrs by sulforhodamine B assay; conditions: SF-295, 48 h; summary of the method: as §2
[15] = Anticancer activity against human […] cells after 48 hrs by sulforhodamine B assay; summary of the method: as §2
[16] = tested on: PC-3; assay: Anticancer activity against human PC3 cells after 48 hrs by sulforhodamine B assay; conditions: PC-3, 48 h; summary of the method: as §2
[17] = tested on: OVCAR-8; assay: Anticancer activity against human OVCAR8 cells after 48 hrs by sulforhodamine B assay; conditions: OVCAR-8, 48 h; summary of the method: as §2
[18] = tested on: NCI-H23; assay: Anticancer activity against human NCI-H23 cells after 48 hrs by sulforhodamine B assay; conditions: NCI-H23, 48 h; summary of the method: as §2
[19] = tested on: NCI-H322M; assay: Anticancer activity against human NCI-H322M cells after 48 hrs by sulforhodamine B assay; summary of the method: as §2
[20] = tested on: HCT-15; assay: Anticancer activity against human HCT15 cells after 48 hrs by sulforhodamine B assay; conditions: HCT-15, 48 h; summary of the method: as §2
[21] = tested on: MCF7; assay: Anticancer activity against human MCF7 cells after 48 hrs by sulforhodamine B assay; conditions: MCF7, 48 h; summary of the method: as §2
[22] = tested on: SF-268; assay: Anticancer activity against human SF268 cells assessed as cell growth at 100 uM after 48 hrs by sulforhodamine B assay relative to control; conditions: SF-268, 48 h, read-out: Activity
Summary of the method: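 Three-cell-line prescreen (NCI-H460 lung, MCF7 breast, SF 268 CNS), each preincubated on microtiter plates. The agent is added at a single concentration and cultures are incubated 48 h. Growth is read by sulphorhodamine B protein staining and reported as percent growth of treated versus untreated control cells; negative values indicate cell kill.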

[23] = tested on: OVCAR-5; assay: Anticancer activity against human OVCAR5 cells after 48 hrs by sulforhodamine B assay; conditions: OVCAR-5, 48 h; summary of the method: as §2
[24] = tested on: LOX IMVI; assay: Anticancer activity against human LOXIMVI cells after 48 hrs by sulforhodamine B assay; summary of the method: as §2
[25] = tested on: A549; assay: Anticancer activity against human A549 cells after 48 hrs by sulforhodamine B assay; conditions: A549, 48 h; summary of the method: as §2
[26] = Anticancer activity against human Hs 578T cells after 48 hrs by sulforhodamine B assay; summary of the method: as §2
[27] = tested on: DU-145; assay: Anticancer activity against human DU145 cells after 48 hrs by sulforhodamine B assay; conditions: DU-145, 48 h; summary of the method: as §2

For `Fc1cc(C2=Nn3c(nnc3-c3cc(F)c(Cl)cc3Cl)SC2)c(Cl)cc1Cl`, the GI50 [1] was 13.3 µM, the GI50 [2] was 24.6 µM and the GI50 [3] was 80.4 µM. It also gave a GI50 [4] of 20.4 µM, a GI50 [5] of 20.6 µM and a GI50 [6] of 4.93 µM. The GI50 [7] was 37.4 µM, the GI50 [8] was 31.3 µM and the GI50 [9] was 20.1 µM. The GI50 [10] was 11.3 µM, the GI50 [11] was 29.2 µM and the GI50 [12] was 21.5 µM. For the same compound, the GI50 [13] was 29.8 µM, the GI50 [14] was 20.3 µM and the GI50 [15] was 6 µM. The GI50 [16] was 16.9 µM, the GI50 [17] was 26 µM and the GI50 [18] was 21.8 µM. It also gave a GI50 [19] of 29.1 µM, a GI50 [20] of 20.2 µM and a GI50 [21] of 16.8 µM. It also gave a growth at 100 µM [22] of 26%, a GI50 [23] of 56.8 µM and a GI50 [24] of 21.6 µM. It also gave a GI50 [25] of 23.7 µM, a GI50 [26] of 21.9 µM and a GI50 [27] of 36.6 µM.
